Experimental data: ChEMBL document CHEMBL4364258, “Discovery of novel benzofuran-based compounds with neuroprotective and immunomodulatory properties for Alzheimer's disease treatment” (Eur J Med Chem, 2019)
Activity calls are given as the source filed them. The calls are words filed in the database; no cut-off is given here.

Columns and labels:
Cholinesterase [1] = molecular target: T1, Cholinesterase (Homo sapiens, UniProt P06276); assay: Inhibition of human recombinant BuChE using butyrylthiocholine iodide as substrate preincubated for 20 mins followed by substrate addition by Ellman's spectrophotometric method
Cannabinoid receptor 1 [2] = molecular target: T2, Cannabinoid receptor 1 (Homo sapiens, UniProt P21554); assay: Displacement of 3[H]-CP55940 from human recombinant CB1 receptor expressed in HEK293 cell membranes measured after 90 mins by Cheng-Prusoff equation analysis
Cannabinoid receptor 2 [3] = molecular target: T3, Cannabinoid receptor 2 (Homo sapiens, UniProt P34972); assay: Displacement of 3[H]-CP55940 from human recombinant CB2 receptor expressed in HEK293 cell membranes measured after 90 mins by Cheng-Prusoff equation analysis
Cannabinoid receptor 2 [4] = molecular target: T3, Cannabinoid receptor 2; assay: Displacement of 3[H]-CP55940 from human recombinant CB2 receptor expressed in HEK293 cell membranes measured after 90 mins
Cholinesterase [5] = molecular target: T1, Cholinesterase; assay: Potency index, ratio of galanthamine IC50 to compound IC50 for inhibition of human recombinant BuChE
Cannabinoid receptor 1 [6] = molecular target: T2, Cannabinoid receptor 1; assay: Displacement of 3[H]-CP55940 from human recombinant CB1 receptor expressed in HEK293 cell membranes measured after 90 mins
Cholinesterase [7] = molecular target: T1, Cholinesterase; assay: Inhibition of human recombinant BuChE at 25 uM using butyrylthiocholine iodide as substrate preincubated for 20 mins followed by substrate addition by Ellman's spectrophotometric method relative to control
Homo sapiens = species: Homo sapiens; assay: Selectivity index, ratio of Ki for displacement of 3[H]-CP55940 from human recombinant CB1 receptor expressed in HEK293 cell membranes to Ki for displacement of 3[H]-CP55940 from human recombinant CB2 receptor expressed in HEK293 cell membranes
Cannabinoid receptor 2 [8] = molecular target: T3, Cannabinoid receptor 2; assay: Inverse agonist activity at recombinant human CB2R expressed in CHOK1 cells assessed as increase in NKH477-stimulated intracellular cAMP levels after 30 mins by chemiluminescent based cAMP Hunter assay; format: functional, cell-based
Outline: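 CHO-K1 cells stably expressing human CB2R, 30,000 cells/well, held overnight. Compound dose-response with NKH-477 (forskolin analogue, 25 µM) for 30 min at 37 °C. cAMP measured by enzyme-fragment-complementation chemiluminescence. Normalized with NKH-477 alone = 100%. Three independent experiments in triplicate, mean ± SEM.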

Cannabinoid receptor 2 [9] = molecular target: T3, Cannabinoid receptor 2; assay: Potency index, ratio of SR144528 Ki to compound Ki for displacement of 3[H]-CP55940 from human recombinant CB2
SH-SY5Y [10] = assay: Cytotoxicity against human SH-SY5Y cells assessed as effect on cell viability up to 5 uM after 24 hrs by MTT assay; format: cell-based
Outline: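 SH-SY5Y cells grown in DMEM with 10% FBS, 2 mM L-glutamine and penicillin/streptomycin, seeded 2×10^4 cells/well, 24 h, then exposed 24 h to 1.25–40 µM. Viability read as MTT reduction: MTT 0.5 mg/mL in HBSS 2 h at 37 °C, formazan dissolved in isopropanol, absorbance 570 nm (reference 690 nm).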

N9 [11] = assay: Immunomodulatory activity in LPS-induced mouse N9 cells assessed as reduction in TREM2 expression at 5 uM after 24 hrs by Western blotting analysis relative to control; format: functional, cell-based
Outline: (§1)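 N9 microglia on poly-L-lysine in DMEM high glucose with 10% FBS, plated 2.5×10^5 cells/35 mm dish. Activated with LPS 100 ng/mL together with 0, 5 or 10 µM compound in serum-free DMEM for 24 h. Lysates run on 12.5% SDS-PAGE and immunoblotted for iNOS or TREM2, with GAPDH as loading control, ECL detection. Densitometry given as % of LPS alone, three experiments.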

Cannabinoid receptor 2 [12] = molecular target: T3, Cannabinoid receptor 2; assay: Inverse agonist activity at recombinant human CB2R expressed in CHOK1 cells assessed as increase in NKH477-stimulated intracellular cAMP levels preincubated for 15 mins followed by CB2 agonist JWH-133 addition and measured after 30 mins by chemiluminescent based cAMP Hunter assay; format: functional, cell-based
N9 [13] = assay: Immunomodulatory activity in LPS-induced mouse N9 cells assessed as reduction in iNOS expression at 5 uM after 24 hrs by Western blotting analysis relative to control; format: functional; details: N9, 24 h; outline: as §1
SH-SY5Y [14] = assay: Neuroprotection against amyloid beta (1 to 42) induced toxicity in human SH-SY5Y cells after 4 hrs by MTT assay; format: functional, cell-based
Outline: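 SH-SY5Y cells seeded 3×10^4/well, 24 h, then treated 4 h with Aβ1-42 oligomers (10 µM) plus compound at 0.625–5.0 µM. Read by MTT formazan exocytosis assay: MTT 0.5 mg/mL in HBSS 1 h at 37 °C, intracellular formazan dissolved in 1% Tween 20, absorbance 570 nm (reference 690 nm). At least three independent experiments.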

N9 [15] = assay: Downregulation of total GAPDH in LPS-induced mouse N9 cells at 5 uM after 24 hrs by Western blotting analysis; format: ADME, cell-based; details: n9, 24 h; outline: as §1

T1 sequence (P06276 whole entry): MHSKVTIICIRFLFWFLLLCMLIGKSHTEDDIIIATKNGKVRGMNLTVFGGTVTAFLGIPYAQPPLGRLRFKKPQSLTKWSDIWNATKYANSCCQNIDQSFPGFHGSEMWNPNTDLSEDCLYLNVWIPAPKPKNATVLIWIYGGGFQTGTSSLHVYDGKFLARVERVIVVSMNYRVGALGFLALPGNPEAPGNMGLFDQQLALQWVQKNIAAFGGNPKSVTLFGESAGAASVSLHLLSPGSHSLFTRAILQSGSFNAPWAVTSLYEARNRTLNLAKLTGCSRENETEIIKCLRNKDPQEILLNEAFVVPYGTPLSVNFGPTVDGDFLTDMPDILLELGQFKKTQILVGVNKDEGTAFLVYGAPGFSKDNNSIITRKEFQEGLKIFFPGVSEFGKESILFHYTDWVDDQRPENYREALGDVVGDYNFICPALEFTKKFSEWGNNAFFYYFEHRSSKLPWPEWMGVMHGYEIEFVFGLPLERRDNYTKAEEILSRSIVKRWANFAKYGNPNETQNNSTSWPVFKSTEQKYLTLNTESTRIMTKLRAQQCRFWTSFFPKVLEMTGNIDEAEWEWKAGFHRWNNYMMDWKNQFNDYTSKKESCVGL
T2 sequence (P21554 whole entry): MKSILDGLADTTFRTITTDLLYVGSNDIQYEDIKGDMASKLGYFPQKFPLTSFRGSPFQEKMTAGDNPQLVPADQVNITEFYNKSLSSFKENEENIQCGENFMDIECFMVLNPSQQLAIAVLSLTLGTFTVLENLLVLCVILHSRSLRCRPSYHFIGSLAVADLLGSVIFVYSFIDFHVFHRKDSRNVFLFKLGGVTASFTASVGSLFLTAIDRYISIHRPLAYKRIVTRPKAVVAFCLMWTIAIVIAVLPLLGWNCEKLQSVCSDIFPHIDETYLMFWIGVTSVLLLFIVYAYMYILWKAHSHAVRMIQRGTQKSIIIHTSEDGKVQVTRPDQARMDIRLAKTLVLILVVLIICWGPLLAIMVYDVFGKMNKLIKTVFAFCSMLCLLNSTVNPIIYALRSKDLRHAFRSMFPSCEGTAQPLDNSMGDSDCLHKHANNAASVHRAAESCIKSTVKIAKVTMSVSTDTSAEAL
T3 sequence (P34972 whole entry): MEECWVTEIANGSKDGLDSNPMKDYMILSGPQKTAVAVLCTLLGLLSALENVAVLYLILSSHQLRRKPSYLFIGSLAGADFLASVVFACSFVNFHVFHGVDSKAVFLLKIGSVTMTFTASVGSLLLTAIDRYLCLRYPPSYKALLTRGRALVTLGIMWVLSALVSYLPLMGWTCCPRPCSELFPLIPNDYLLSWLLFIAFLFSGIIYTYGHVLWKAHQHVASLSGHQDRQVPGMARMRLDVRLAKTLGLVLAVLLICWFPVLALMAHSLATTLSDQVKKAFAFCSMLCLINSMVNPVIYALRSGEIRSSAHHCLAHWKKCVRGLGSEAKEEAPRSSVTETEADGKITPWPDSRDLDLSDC

COc1ccc(-c2oc3ccccc3c2C(=O)c2ccc(OCCCCCN(C)Cc3ccccc3)cc2)cc1
IC50 (Cholinesterase [1]): 1.09 µM | Ki (Cannabinoid receptor 1 [2]): 1.76 µM | Ki (Cannabinoid receptor 2 [3]): > 10 µM | IC50 (Cannabinoid receptor 2 [4]): > 10 µM | Ratio IC50 (Cholinesterase [5]): 19 | IC50 (Cannabinoid receptor 1 [6]): 7.2 µM | inhibition (Cholinesterase [7]): > 90%

COc1ccc(-c2oc3ccccc3c2C(=O)c2ccc(NCc3ccc(C#N)cc3)cc2)cc1
Ratio Ki (Homo sapiens): 130 | Ki (Cannabinoid receptor 1 [2]): 2.6 µM | Ki (Cannabinoid receptor 2 [3]): 0.02 µM | IC50 (Cannabinoid receptor 2 [4]): 0.09 µM | IC50 (Cannabinoid receptor 1 [6]): 9.12 µM | inhibition (Cholinesterase [7]): < 10%

COc1ccc(-c2oc3ccccc3c2C(=O)c2ccc(N(Cc3ccc(F)cc3)Cc3ccc(F)cc3)cc2)cc1
IC50 (Cholinesterase [1]): 6.03 µM | Ratio Ki (Homo sapiens): > 23 | Ki (Cannabinoid receptor 1 [2]): > 10 µM | Ki (Cannabinoid receptor 2 [3]): 0.43 µM | IC50 (Cannabinoid receptor 2 [4]): 1.65 µM | IC50 (Cannabinoid receptor 1 [6]): > 10 µM | inhibition (Cholinesterase [7]): 75%

COc1ccc(-c2oc3ccccc3c2C(=O)c2ccc(N(Cc3cc(F)cc(F)c3)Cc3cc(F)cc(F)c3)cc2)cc1
IC50 (Cholinesterase [1]): 11.7 µM | Ki (Cannabinoid receptor 1 [2]): > 10 µM | Ki (Cannabinoid receptor 2 [3]): > 10 µM | IC50 (Cannabinoid receptor 2 [4]): > 10 µM | IC50 (Cannabinoid receptor 1 [6]): > 10 µM | inhibition (Cholinesterase [7]): 67%

COc1ccc(-c2oc3ccccc3c2C(=O)c2ccc(NCc3ccccn3)cc2)cc1
Ratio Ki (Homo sapiens): > 7.5 | Ki (Cannabinoid receptor 1 [2]): > 10 µM | Ki (Cannabinoid receptor 2 [3]): 1.34 µM | IC50 (Cannabinoid receptor 2 [4]): 5.09 µM | IC50 (Cannabinoid receptor 1 [6]): > 10 µM | inhibition (Cholinesterase [7]): 15.3%

COc1ccc(-c2oc3ccccc3c2C(=O)c2ccc(N(C)Cc3ccc(F)cc3)cc2)cc1
Activity (Cannabinoid receptor 2 [8]): Active | Ratio Ki (Homo sapiens): 7.4 | Ratio Ki (Cannabinoid receptor 2 [9]): 600 | Activity (SH-SY5Y [10]): Non-Toxic | Ki (Cannabinoid receptor 1 [2]): 0.02 µM | Activity (N9 [11]): inactive | Ki (Cannabinoid receptor 2 [3]): 0.0027 µM | IC50 (Cannabinoid receptor 2 [4]): 0.01 µM | IC50 (Cannabinoid receptor 1 [6]): 0.08 µM | inhibition (Cholinesterase [7]): < 10% | Activity (Cannabinoid receptor 2 [12]): Dose-dependent effect | inhibition at 5 µM (N9 [13]): 60%

CCCCCCCNc1ccc(C(=O)c2c(-c3ccc(OC)cc3)oc3ccccc23)cc1
Ratio Ki (Homo sapiens): 4 | Ki (Cannabinoid receptor 1 [2]): 1.66 µM | Ki (Cannabinoid receptor 2 [3]): 0.41 µM | IC50 (Cannabinoid receptor 2 [4]): 1.54 µM | IC50 (Cannabinoid receptor 1 [6]): 5.84 µM | inhibition (Cholinesterase [7]): 30.2%

COc1ccc(-c2oc3ccccc3c2C(=O)c2ccc(OCCN(C)Cc3ccccc3)cc2)cc1
IC50 (Cholinesterase [1]): 14 µM | Ratio Ki (Homo sapiens): 0.6 | Ki (Cannabinoid receptor 1 [2]): 0.43 µM | Ki (Cannabinoid receptor 2 [3]): 0.69 µM | IC50 (Cannabinoid receptor 2 [4]): 2.63 µM | IC50 (Cannabinoid receptor 1 [6]): 1.52 µM | inhibition (Cholinesterase [7]): 65%

COc1ccc(-c2oc3ccccc3c2C(=O)c2ccc(N(Cc3ccccc3)Cc3ccccc3)cc2)cc1
Ratio Ki (Homo sapiens): > 11 | Ki (Cannabinoid receptor 1 [2]): > 10 µM | Ki (Cannabinoid receptor 2 [3]): 0.92 µM | IC50 (Cannabinoid receptor 2 [4]): 3.64 µM | IC50 (Cannabinoid receptor 1 [6]): > 10 µM | inhibition (Cholinesterase [7]): 30.9%

COc1ccc(-c2oc3ccccc3c2C(=O)c2ccc(-n3cc(COc4cccc(F)c4)nn3)cc2)cc1
Ki (Cannabinoid receptor 1 [2]): > 10 µM | Ki (Cannabinoid receptor 2 [3]): > 10 µM | IC50 (Cannabinoid receptor 2 [4]): > 10 µM | IC50 (Cannabinoid receptor 1 [6]): > 10 µM | inhibition (Cholinesterase [7]): < 10%

COc1ccc(-c2oc3ccccc3c2C(=O)c2ccc(OCCCN(C)Cc3ccccc3)cc2)cc1
IC50 (Cholinesterase [1]): 135 µM | Ratio Ki (Homo sapiens): 4.2 | Ki (Cannabinoid receptor 1 [2]): 0.5 µM | Ki (Cannabinoid receptor 2 [3]): 0.12 µM | IC50 (Cannabinoid receptor 2 [4]): 0.44 µM | IC50 (Cannabinoid receptor 1 [6]): 2.06 µM | inhibition (Cholinesterase [7]): 35%

COc1ccc(-c2oc3ccccc3c2C(=O)c2ccc(NCc3cc(F)cc(F)c3)cc2)cc1
Ratio Ki (Homo sapiens): > 33 | Ki (Cannabinoid receptor 1 [2]): > 10 µM | Ki (Cannabinoid receptor 2 [3]): 0.3 µM | IC50 (Cannabinoid receptor 2 [4]): 1.15 µM | IC50 (Cannabinoid receptor 1 [6]): > 10 µM | inhibition (Cholinesterase [7]): < 10%

COc1ccc(-c2oc3ccccc3c2C(=O)c2ccc(NCc3ccccc3)cc2)cc1
Ratio Ki (Homo sapiens): > 59 | Ki (Cannabinoid receptor 1 [2]): > 10 µM | Ki (Cannabinoid receptor 2 [3]): 0.17 µM | IC50 (Cannabinoid receptor 2 [4]): 0.66 µM | IC50 (Cannabinoid receptor 1 [6]): > 10 µM | inhibition (Cholinesterase [7]): < 10%

COc1ccc(-c2oc3ccccc3c2C(=O)c2ccc(NCc3ccc(F)cc3)cc2)cc1
Ratio Ki (Homo sapiens): 39 | Activity (SH-SY5Y [10]): Non-Toxic | Ki (Cannabinoid receptor 1 [2]): 0.78 µM | Activity (N9 [11]): inactive | Ki (Cannabinoid receptor 2 [3]): 0.02 µM | IC50 (Cannabinoid receptor 2 [4]): 0.07 µM | IC50 (Cannabinoid receptor 1 [6]): 3.21 µM | inhibition (Cholinesterase [7]): 60.8% | Activity (SH-SY5Y [14]): Dose-dependent effect | inhibition at 5 µM (N9 [13]): 83%

COc1ccc(-c2oc3ccccc3c2C(=O)c2ccc(OCCCCN(C)Cc3ccccc3)cc2)cc1
IC50 (Cholinesterase [1]): 219 µM | Ki (Cannabinoid receptor 1 [2]): 0.86 µM | Ki (Cannabinoid receptor 2 [3]): > 10 µM | IC50 (Cannabinoid receptor 2 [4]): > 10 µM | IC50 (Cannabinoid receptor 1 [6]): 3.52 µM | inhibition (Cholinesterase [7]): 35.2%

COc1ccc(CNc2ccc(C(=O)c3c(-c4ccc(OC)cc4)oc4ccccc34)cc2)cc1
Ratio Ki (Homo sapiens): > 10 | Ki (Cannabinoid receptor 1 [2]): > 10 µM | Ki (Cannabinoid receptor 2 [3]): 1.02 µM | IC50 (Cannabinoid receptor 2 [4]): 3.86 µM | IC50 (Cannabinoid receptor 1 [6]): > 10 µM | inhibition (Cholinesterase [7]): < 10%

COc1ccc(-c2oc3ccccc3c2C(=O)c2ccc(NCC3CC3)cc2)cc1
Ratio Ki (Homo sapiens): 4.3 | Ki (Cannabinoid receptor 1 [2]): 0.47 µM | Ki (Cannabinoid receptor 2 [3]): 0.11 µM | IC50 (Cannabinoid receptor 2 [4]): 0.41 µM | IC50 (Cannabinoid receptor 1 [6]): 1.67 µM | inhibition (Cholinesterase [7]): 22.4%

CCCCCNc1ccc(C(=O)c2c(-c3ccc(OC)cc3)oc3ccccc23)cc1
IC50 (Cholinesterase [1]): 3.9 µM | Ratio Ki (Homo sapiens): 1.1 | Ki (Cannabinoid receptor 1 [2]): 0.08 µM | Ki (Cannabinoid receptor 2 [3]): 0.07 µM | IC50 (Cannabinoid receptor 2 [4]): 0.26 µM | IC50 (Cannabinoid receptor 1 [6]): 0.3 µM | inhibition (Cholinesterase [7]): 72.2%

CN(CCCCCCCOc1ccc(-c2oc3ccccc3c2C(=O)c2ccccc2)cc1)Cc1ccccc1
Activity (N9 [15]): Toxic
